Laboratory results taken from ChEMBL document CHEMBL2390926, “Identification of novel FLT3 kinase inhibitors” (Eur J Med Chem, 2013).
Activity calls are given as the source filed them. The calls are words filed in the database; no cut-off is given here.

Experiments:
[1] = test system: MOLM-13; assay: Cytotoxicity against human MOLM13 cells after 24 hrs by plate reader analysis; assay type: functional, cell-based; details: MOLM-13, 24 h
Outline: (§1)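 Cells in RPMI 1640 with 10% FBS at 37 °C and 5% CO2 were seeded at 100,000 cells/ml. They were treated for 24 h at 8 concentrations (50–6400 nM), each in triplicate, with DMSO as negative control. Viable cells were measured by ATP-lite luminescence, and EC50 was taken from dose–response curves.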

[2] = test system: KG-1; assay: Cytotoxicity against human KG1 cells after 24 hrs by plate reader analysis; assay type: functional, cell-based; details: KG-1, 24 h; outline: as §1
[3] = biological target: Proto-oncogene tyrosine-protein kinase Src (Homo sapiens) (UniProt P12931); assay: Inhibition of SRC (unknown origin) transfected in mouse Ba/F3 cells up to 1 uM; assay type: cell-based; details: BaF3
Outline: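 Ba/F3 cells transformed by ROS1 or SRC, dependent on that kinase. Parental Ba/F3 grown with mouse IL-3 served as control. Seeded at 100,000 cells/ml. Eight concentrations (50–6400 nM) run in triplicate with DMSO negative control for 24 h. Viable cells quantified by ATP-lite luminescence, mean ± SEM.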

[4] = biological target: T1, Ephrin type-A receptor 8 (Homo sapiens) (UniProt P29322); assay: Inhibition of EPHA8 (unknown origin) transfected in mouse Ba/F3 cells up to 1 uM; assay type: cell-based; details: BaF3
T1 sequence (whole entry): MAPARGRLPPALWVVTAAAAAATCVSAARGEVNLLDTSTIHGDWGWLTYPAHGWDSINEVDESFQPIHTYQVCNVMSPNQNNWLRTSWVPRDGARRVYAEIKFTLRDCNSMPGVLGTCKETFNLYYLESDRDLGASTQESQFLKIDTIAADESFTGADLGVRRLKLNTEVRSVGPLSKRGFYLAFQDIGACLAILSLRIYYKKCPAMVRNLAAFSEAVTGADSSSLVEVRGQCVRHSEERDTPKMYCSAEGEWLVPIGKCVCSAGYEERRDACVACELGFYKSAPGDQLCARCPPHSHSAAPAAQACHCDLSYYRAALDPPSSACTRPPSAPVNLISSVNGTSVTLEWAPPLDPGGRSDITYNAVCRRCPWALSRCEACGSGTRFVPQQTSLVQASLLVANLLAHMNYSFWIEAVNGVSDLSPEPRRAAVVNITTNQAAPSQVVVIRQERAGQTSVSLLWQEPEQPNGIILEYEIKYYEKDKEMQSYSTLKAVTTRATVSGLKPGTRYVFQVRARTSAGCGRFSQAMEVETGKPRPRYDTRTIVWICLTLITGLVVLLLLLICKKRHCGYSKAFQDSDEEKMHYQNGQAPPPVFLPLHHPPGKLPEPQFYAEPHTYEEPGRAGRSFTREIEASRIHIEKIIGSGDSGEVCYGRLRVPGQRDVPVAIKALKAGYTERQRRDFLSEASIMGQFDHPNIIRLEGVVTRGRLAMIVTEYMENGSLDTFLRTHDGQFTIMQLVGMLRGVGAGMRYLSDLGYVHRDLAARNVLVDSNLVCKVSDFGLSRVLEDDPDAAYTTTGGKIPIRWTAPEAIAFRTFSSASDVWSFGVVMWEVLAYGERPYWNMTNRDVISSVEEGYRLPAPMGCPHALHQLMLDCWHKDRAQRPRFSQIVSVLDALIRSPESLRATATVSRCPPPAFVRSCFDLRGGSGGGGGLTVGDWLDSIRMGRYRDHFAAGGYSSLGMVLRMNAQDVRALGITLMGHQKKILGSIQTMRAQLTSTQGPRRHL

[5] = biological target: Platelet-derived growth factor receptor alpha (Homo sapiens) (UniProt P16234); assay: Inhibition of PDGFRalpha phosphorylation in human EOL-1 cells after 90 mins by Western blot analysis; assay type: cell-based; details: EOL1
Outline: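 EOL-1 cells (FIP1L1-PDGFRA, RPMI/10% FBS) treated 90 min with increasing compound doses. Lysed in lysis buffer with 1 mM NaVO4 and protease inhibitors, reduced, and run on Bis-Tris 4–12% gels. Western blot for phospho-PDGFRα and phospho-STAT5, with total PDGFRα and STAT5 as loading controls.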

Chain of Proto-oncogene tyrosine-protein kinase Src (Homo sapiens) (P12931 2-536 limits assumed): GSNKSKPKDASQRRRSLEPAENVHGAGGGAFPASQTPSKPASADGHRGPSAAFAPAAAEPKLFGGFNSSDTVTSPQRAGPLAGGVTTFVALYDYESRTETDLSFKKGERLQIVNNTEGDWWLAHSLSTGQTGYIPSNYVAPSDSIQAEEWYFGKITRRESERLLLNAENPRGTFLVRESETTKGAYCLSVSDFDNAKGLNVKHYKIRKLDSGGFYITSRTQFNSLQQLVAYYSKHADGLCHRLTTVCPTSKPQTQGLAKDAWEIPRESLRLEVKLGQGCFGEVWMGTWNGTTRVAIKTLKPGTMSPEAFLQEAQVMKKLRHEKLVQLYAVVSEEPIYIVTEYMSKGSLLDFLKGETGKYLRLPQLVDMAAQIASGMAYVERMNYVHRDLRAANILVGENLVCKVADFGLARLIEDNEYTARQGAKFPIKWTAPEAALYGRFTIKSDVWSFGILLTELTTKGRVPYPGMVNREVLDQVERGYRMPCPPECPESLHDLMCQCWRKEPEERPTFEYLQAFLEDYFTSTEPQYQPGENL
Chain of Platelet-derived growth factor receptor alpha (Homo sapiens) (P16234 whole entry): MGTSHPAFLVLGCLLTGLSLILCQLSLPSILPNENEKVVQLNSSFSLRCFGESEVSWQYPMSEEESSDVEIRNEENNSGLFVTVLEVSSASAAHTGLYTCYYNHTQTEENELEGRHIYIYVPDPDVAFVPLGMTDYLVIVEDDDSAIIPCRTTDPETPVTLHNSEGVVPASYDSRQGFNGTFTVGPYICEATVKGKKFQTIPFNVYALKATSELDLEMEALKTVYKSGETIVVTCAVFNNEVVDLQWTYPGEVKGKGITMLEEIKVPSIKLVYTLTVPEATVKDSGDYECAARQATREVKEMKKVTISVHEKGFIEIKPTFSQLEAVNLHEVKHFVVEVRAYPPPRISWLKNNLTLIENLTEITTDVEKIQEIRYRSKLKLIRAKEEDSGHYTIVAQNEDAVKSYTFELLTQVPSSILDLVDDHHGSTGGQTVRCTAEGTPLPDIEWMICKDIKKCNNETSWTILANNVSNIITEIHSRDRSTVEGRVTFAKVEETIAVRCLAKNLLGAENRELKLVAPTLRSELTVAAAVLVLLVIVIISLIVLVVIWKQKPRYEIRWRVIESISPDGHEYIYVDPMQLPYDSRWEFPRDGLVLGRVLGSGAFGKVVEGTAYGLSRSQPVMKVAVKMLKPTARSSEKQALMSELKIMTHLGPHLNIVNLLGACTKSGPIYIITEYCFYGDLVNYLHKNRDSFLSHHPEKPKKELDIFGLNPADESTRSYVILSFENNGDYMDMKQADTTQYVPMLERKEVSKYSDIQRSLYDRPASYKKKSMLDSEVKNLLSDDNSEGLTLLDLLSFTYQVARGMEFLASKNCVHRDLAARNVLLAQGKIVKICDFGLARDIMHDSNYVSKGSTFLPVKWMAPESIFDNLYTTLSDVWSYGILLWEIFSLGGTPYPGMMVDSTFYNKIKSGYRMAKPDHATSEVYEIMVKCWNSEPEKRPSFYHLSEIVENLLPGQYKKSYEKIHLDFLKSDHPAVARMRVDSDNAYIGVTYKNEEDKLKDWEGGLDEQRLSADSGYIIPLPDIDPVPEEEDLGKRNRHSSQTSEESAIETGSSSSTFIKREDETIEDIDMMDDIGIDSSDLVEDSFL

Work on `COc1ccc(C(=O)Nc2cc(-c3ccccc3)[nH]n2)cc1` yielded an EC50 [1] of 0.292 µM and an EC50 [2] of 15 µM.
`Fc1ccc(-c2n[nH]cc2-c2ccncc2)cc1Cl` was tested, and the inhibition [3] was “inactive” and the inhibition [4] was “inactive”.
In the case of `Cc1ccc(-c2cc(NC(=O)c3ccc(F)cc3)[nH]n2)cc1`, the inhibition [5] is reported as “inactive”.
